Test results as given in ChEMBL document CHEMBL1157987, “Acylated flavonol glycosides from leaves of Stenochlaena palustris” (1999).
In brackets after ≈: the same amount, converted by molar mass.

What was measured:
Type in all cases: functional
Micrococcus luteus = test: Antibacterial activity against Micrococcus luteus ATCC 9341 after 20 hrs by MTT assay; conditions: ATCC 9341, 20 h
Procedure, shortened: (§1)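 Overnight cultures in nutrient broth at 37 °C, diluted to ca. 10⁵ cells/mL in fresh medium. Compounds from 1 mg/mL MeOH stocks dried in wells, redissolved in DMSO plus broth and culture, then twofold serial dilutions in bacterial suspension. Plates held 20 h at 37 °C in moist atmosphere; 0.25% aqueous MTT added, 4 h further incubation; living bacteria seen as violet turbidity.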

Bacillus cereus = test: Antibacterial activity against Bacillus cereus ATCC 10702 after 20 hrs by MTT assay; conditions: ATCC 10702, 20 h; procedure, shortened: as §1
Staphylococcus aureus = test: Antibacterial activity against Staphylococcus aureus ATCC 25923 after 20 hrs by MTT assay; conditions: ATCC 25923, 20 h; procedure, shortened: as §1
[1] = tested on: Staphylococcus epidermidis; test: Antibacterial activity against Staphylococcus epidermidis ATCC 12228 after 20 hrs by MTT assay; conditions: ATCC 12228, 20 h; procedure, shortened: as §1

SMILES: O=C(/C=C/c1ccc(O)cc1)OC[C@H]1O[C@@H](Oc2c(-c3ccc(O)cc3)oc3cc(O)cc(O)c3c2=O)[C@H](O)[C@@H](OC(=O)/C=C/c2ccc(O)cc2)[C@@H]1O
- MIC (Micrococcus luteus): > 256 µg/mL
- MIC (Bacillus cereus): > 256 µg/mL
- MIC (Staphylococcus aureus): > 256 µg/mL
- MIC [1]: > 256 µg/mL

SMILES: O=C(/C=C/c1ccc(O)cc1)O[C@@H]1[C@@H](O)[C@H](Oc2c(-c3ccc(O)cc3)oc3cc(O)cc(O)c3c2=O)O[C@H](CO)[C@H]1O
- MIC (Micrococcus luteus): > 256 µg/mL
- MIC (Bacillus cereus): > 256 µg/mL
- MIC (Staphylococcus aureus): > 256 µg/mL
- MIC [1]: > 256 µg/mL

SMILES: COc1cc(/C=C/C(=O)OC[C@H]2O[C@@H](Oc3c(-c4ccc(O)cc4)oc4cc(O)cc(O)c4c3=O)[C@H](O)[C@@H](OC(=O)/C=C/c3ccc(O)cc3)[C@@H]2O)ccc1O
- MIC (Micrococcus luteus): > 256 µg/mL
- MIC (Bacillus cereus): > 256 µg/mL
- MIC (Staphylococcus aureus): > 256 µg/mL
- MIC [1]: > 256 µg/mL

SMILES: O=C(N[C@H](CO)[C@H](O)c1ccc([N+](=O)[O-])cc1)C(Cl)Cl [CHLORAMPHENICOL]
- MIC (Micrococcus luteus): 2 µg/mL (≈ 6.19 µM)
- MIC (Bacillus cereus): 2 µg/mL (≈ 6.19 µM)
- MIC (Staphylococcus aureus): 4 µg/mL (≈ 12.4 µM)
- MIC [1]: 4 µg/mL (≈ 12.4 µM)

SMILES: O=C(/C=C\c1ccc(O)cc1)OC[C@H]1O[C@@H](Oc2c(-c3ccc(O)cc3)oc3cc(O)cc(O)c3c2=O)[C@H](O)[C@@H](OC(=O)/C=C\c2ccc(O)cc2)[C@@H]1O [STENOPALUSTROSIDE A]
- MIC (Micrococcus luteus): 8 µg/mL (≈ 10.8 µM)
- MIC (Bacillus cereus): 4 µg/mL (≈ 5.4 µM)
- MIC (Staphylococcus aureus): 16 µg/mL (≈ 21.6 µM)
- MIC [1]: 2 µg/mL (≈ 2.7 µM)

SMILES: COc1cc(/C=C/C(=O)OC[C@H]2O[C@@H](Oc3c(-c4ccc(O)cc4)oc4cc(O)cc(O)c4c3=O)[C@H](O)[C@@H](OC(=O)/C=C\c3ccc(O)cc3)[C@@H]2O)ccc1O [STENOPALUSTROSIDE B]
- MIC (Micrococcus luteus): 16 µg/mL (≈ 20.8 µM)
- MIC (Bacillus cereus): 8 µg/mL (≈ 10.4 µM)
- MIC (Staphylococcus aureus): 32 µg/mL (≈ 41.5 µM)
- MIC [1]: 64 µg/mL (≈ 83 µM)

SMILES: COc1cc(C(O)C(CO)Oc2ccc(/C=C/C(=O)OC[C@H]3O[C@@H](Oc4c(-c5ccc(O)cc5)oc5cc(O)cc(O)c5c4=O)[C@H](O)[C@@H](OC(=O)/C=C/c4ccc(O)cc4)[C@@H]3O)cc2OC)ccc1O (some centres not stated) [STENOPALUSTROSIDE E]
- MIC (Micrococcus luteus): > 256 µg/mL
- MIC (Bacillus cereus): > 256 µg/mL
- MIC (Staphylococcus aureus): > 256 µg/mL
- MIC [1]: > 256 µg/mL

SMILES: O=C(/C=C/c1ccc(O)cc1)OC[C@H]1O[C@@H](Oc2c(-c3ccc(O)cc3)oc3cc(O)cc(O)c3c2=O)[C@H](O)[C@@H](O)[C@@H]1O [TILIROSIDE]
- MIC (Micrococcus luteus): > 256 µg/mL
- MIC (Bacillus cereus): > 256 µg/mL
- MIC (Staphylococcus aureus): > 256 µg/mL
- MIC [1]: > 256 µg/mL
